Reference: ChEMBL document CHEMBL3585302, “Synthesis and antibacterial activities of cadiolides A, B and C and analogues” (Bioorg Med Chem, 2015)
The source made the active and inactive calls. The calls are words filed in the database; no cut-off is given here.

Assays:
Bacillus cereus [1] = assay: Antibacterial activity against Bacillus cereus CECT 148 assessed as inhibition of microbial growth incubated for 18 hrs by 2-fold microtiter broth dilution method; type: functional, organism-based; settings: CECT 148, 18 h
Outline: (§1)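 Compounds in DMSO, ten 2-fold serial dilutions (125 down to 0.24 µg/mL tested). Bacteria at OD620 = 0.001 in Nutrient Broth mixed 1:1 with dilutions. Incubated overnight (18 h) at 28°C or 37°C according to strain. Growth read turbidimetrically at OD620. MIC is the lowest concentration giving complete growth inhibition. Triplicate runs. Tetracycline as reference.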

Staphylococcus aureus [2] = assay: Antibacterial activity against Staphylococcus aureus CECT 86 assessed as inhibition of microbial growth incubated for 18 hrs by 2-fold microtiter broth dilution method; type: functional, organism-based; settings: CECT 86, 18 h; outline: as §1
Enterococcus faecalis [3] = assay: Antibacterial activity against Enterococcus faecalis CECT 481 assessed as inhibition of microbial growth incubated for 18 hrs by 2-fold microtiter broth dilution method; type: functional, organism-based; settings: CECT 481, 18 h; outline: as §1
Salmonella typhi [4] = assay: Antibacterial activity against Salmonella typhi CECT 409 assessed as inhibition of microbial growth incubated for 18 hrs by 2-fold microtiter broth dilution method; type: functional, organism-based, Salmonella enterica subsp. enterica serovar Typhi; settings: Salmonella enterica, CECT 409, 18 h
Outline: (§2)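 Compounds in DMSO, ten 2-fold serial dilutions (125 down to 0.24 µg/mL), mixed 1:1 with bacteria in Nutrient Broth at OD620 = 0.001. Incubated overnight (18 h) at 28 or 37 °C depending on strain. Growth read turbidimetrically at OD620; MIC is the lowest concentration completely inhibiting growth, per CLSI. Triplicate runs; tetracycline reference.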

Escherichia coli [5] = assay: Antibacterial activity against Escherichia coli CECT 405 assessed as inhibition of microbial growth incubated for 18 hrs by 2-fold microtiter broth dilution method; type: functional, organism-based; settings: CECT 405, 18 h; outline: as §1
[6] = test system: Pectobacterium carotovorum; assay: Antibacterial activity against Erwinia carotovora CECT 225 assessed as inhibition of microbial growth incubated for 18 hrs by 2-fold microtiter broth dilution method; type: functional, organism-based; settings: CECT 225, 18 h; outline: as §1
Bacillus subtilis [7] = assay: Antibacterial activity against Bacillus subtilis CECT 35 assessed as inhibition of microbial growth incubated for 18 hrs by 2-fold microtiter broth dilution method; type: functional, organism-based; settings: CECT 35, 18 h; outline: as §1
Escherichia coli [8] = assay: Antibacterial activity against Escherichia coli CECT 100 assessed as inhibition of microbial growth incubated for 18 hrs by 2-fold microtiter broth dilution method; type: functional, organism-based; settings: CECT 100, 18 h; outline: as §1
[9] = Cytotoxicity against human neutrophils assessed as reduction in cell viability at 100 uM incubated for 24 hrs by MTT assay; type: cell-based; settings: neutrophil
Outline: (§3)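 Neutrophils from buffy coats of healthy donors were isolated by Ficoll-Hypaque gradient and seeded at 2 x 10⁵ cells/mL in supplemented RPMI. Exposed to 30 or 100 µM for 24 h at 37 °C, then MTT (2 mg/mL in PBS) added for 3 h. Formazan dissolved in DMSO and read at 560 and 630 nm. Mean ± SEM of n=6-9 independent experiments, compared against vehicle.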

[10] = Cytotoxicity against human neutrophils assessed as reduction in cell viability at 30 uM incubated for 24 hrs by MTT assay; type: cell-based; settings: neutrophil; outline: as §3
[11] = Selectivity index, ratio of cytotoxicity against human neutrophils by MTT assay to antibacterial IC50 against Staphylococcus aureus CECT 86; type: toxicity; settings: read-out: Selectivity Index
[12] = Selectivity index, ratio of cytotoxicity against human neutrophils by MTT assay to antibacterial IC50 against Enterococcus faecalis CECT 481; type: toxicity; settings: read-out: Selectivity Index
[13] = Selectivity index, ratio of cytotoxicity against human neutrophils by MTT assay to antibacterial IC50 against Salmonella typhi CECT 409; type: toxicity; settings: read-out: Selectivity Index
[14] = Selectivity index, ratio of cytotoxicity against human neutrophils by MTT assay to antibacterial IC50 against Escherichia coli CECT 405; type: toxicity; settings: read-out: Selectivity Index
[15] = Toxicity in human neutrophils assessed as induction of apoptosis at 30 and 100 uM incubated for 24 hrs by annexin V-FITC and propidium iodide staining based cytofluorometry; type: cell-based; settings: neutrophil
Outline: (§4)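 Freshly isolated donor neutrophils (2 x 10⁶ cells/mL stock, diluted into supplemented RPMI) cultured 24 h with 30 or 100 µM. Stained with annexin V-FITC/propidium iodide; 1 x 10⁴ cells analysed by flow cytometry. Gating: annexin V+/PI− apoptotic, V+/PI+ late apoptotic/necrotic, V−/PI− viable. Mean ± SEM, n=3, compared against vehicle.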

[16] = Toxicity in human neutrophils assessed as cell survival at 30 uM incubated for 24 hrs by annexin V-FITC and propidium iodide staining based cytofluorometry; settings: neutrophil; outline: as §4
[17] = Toxicity in human neutrophils assessed as induction of necrosis at 100 uM incubated for 24 hrs by annexin V-FITC and propidium iodide staining based cytofluorometry; type: cell-based; settings: neutrophil; outline: as §4
[18] = Selectivity index, ratio of cytotoxicity against human neutrophils by annexin V-FITC and propidium iodide staining based cytofluorometry to antibacterial IC50 against Staphylococcus aureus CECT 86; type: toxicity; settings: read-out: Selectivity Index
[19] = Selectivity index, ratio of cytotoxicity against human neutrophils by annexin V-FITC and propidium iodide staining based cytofluorometry to antibacterial IC50 against Enterococcus faecalis CECT 481; type: toxicity; settings: read-out: Selectivity Index
[20] = Selectivity index, ratio of cytotoxicity against human neutrophils by annexin V-FITC and propidium iodide staining based cytofluorometry to antibacterial IC50 against Salmonella typhi CECT 409; type: toxicity; settings: read-out: Selectivity Index
[21] = Selectivity index, ratio of cytotoxicity against human neutrophils by annexin V-FITC and propidium iodide staining based cytofluorometry to antibacterial IC50 against Escherichia coli CECT 405; type: toxicity; settings: read-out: Selectivity Index
Bacillus cereus [22] = assay: Antibacterial activity against Bacillus cereus CECT 148 assessed as inhibition of microbial growth at 125 ug/ml incubated for 18 hrs by 2-fold microtiter broth dilution method; type: functional, organism-based; outline: as §1
Staphylococcus aureus [23] = assay: Antibacterial activity against Staphylococcus aureus CECT 86 assessed as inhibition of microbial growth at 125 ug/ml incubated for 18 hrs by 2-fold microtiter broth dilution method; type: functional, organism-based; outline: as §1
Enterococcus faecalis [24] = assay: Antibacterial activity against Enterococcus faecalis CECT 481 assessed as inhibition of microbial growth at 125 ug/ml incubated for 18 hrs by 2-fold microtiter broth dilution method; type: functional, organism-based; outline: as §1
Salmonella typhi [25] = assay: Antibacterial activity against Salmonella typhi CECT 409 assessed as inhibition of microbial growth at 125 ug/ml incubated for 18 hrs by 2-fold microtiter broth dilution method; type: functional, organism-based; settings: Salmonella enterica subsp. enterica serovar Typhi; outline: as §2
Escherichia coli [26] = assay: Antibacterial activity against Escherichia coli CECT 405 assessed as inhibition of microbial growth at 125 ug/ml incubated for 18 hrs by 2-fold microtiter broth dilution method; type: functional, organism-based; outline: as §1
[27] = test system: Pectobacterium carotovorum; assay: Antibacterial activity against Erwinia carotovora CECT 225 assessed as inhibition of microbial growth at 125 ug/ml incubated for 18 hrs by 2-fold microtiter broth dilution method; type: functional, organism-based; outline: as §1
Bacillus subtilis [28] = assay: Antibacterial activity against Bacillus subtilis CECT 35 assessed as inhibition of microbial growth at 125 ug/ml incubated for 18 hrs by 2-fold microtiter broth dilution method; type: functional, organism-based; outline: as §1
Escherichia coli [29] = assay: Antibacterial activity against Escherichia coli CECT 100 assessed as inhibition of microbial growth at 125 ug/ml incubated for 18 hrs by 2-fold microtiter broth dilution method; type: functional, organism-based; outline: as §1

| SMILES | IC50 (Bacillus cereus [1]) [µM] | MIC (Bacillus cereus [1]) [µg/mL] | IC50 (Staphylococcus aureus [2]) [µM] | MIC (Staphylococcus aureus [2]) [µg/mL] | IC50 (Enterococcus faecalis [3]) [µM] | MIC (Enterococcus faecalis [3]) [µg/mL] | IC50 (Salmonella typhi [4]) [µM] | MIC (Salmonella typhi [4]) [µg/mL] | IC50 (Escherichia coli [5]) [µM] | MIC (Escherichia coli [5]) [µg/mL] | MIC [6] [µg/mL] | MIC (Bacillus subtilis [7]) [µg/mL] | IC50 (Escherichia coli [8]) [µM] | MIC (Escherichia coli [8]) [µg/mL] | Activity [9] | Activity [10] | selectivity ratio [11] | selectivity ratio [12] | selectivity ratio [13] | selectivity ratio [14] | also measured |
| --- | --- | --- | --- | --- | --- | --- | --- | --- | --- | --- | --- | --- | --- | --- | --- | --- | --- | --- | --- | --- | --- |
| O=C1O/C(=C\c2ccc(O)c(Br)c2)C(c2cc(Br)c(O)c(Br)c2)=C1C(=O)c1ccco1 | 6.38 | 3.9 | 3.19 | 1.95 | 3.19 | 1.95 | 3.19 | 1.95 | 6.38 | 3.9 | 125 | 125 | 25.6 | 15.6 | Toxic | Non-toxic | 5 | 5 | 5 | 5 | Activity [15]: Non-toxic; Activity [16]: Non-toxic; Activity [17]: 57%; selectivity ratio [18]: 5; selectivity ratio [19]: 5; selectivity ratio [20]: 5; selectivity ratio [21]: 5 |
| COc1ccc(C2=C(C(=O)c3cc(Br)c(O)c(Br)c3)C(=O)O/C2=C\c2ccc(O)c(Br)c2)cc1Br |  |  |  |  |  |  |  |  |  |  |  |  |  |  |  |  |  |  |  |  | growth inhibition (GI) (Bacillus cereus [22]): inactive; growth inhibition (GI) (Staphylococcus aureus [23]): inactive; growth inhibition (GI) (Enterococcus faecalis [24]): inactive; growth inhibition (GI) (Salmonella typhi [25]): inactive; growth inhibition (GI) (Escherichia coli [26]): inactive; growth inhibition (GI) [27]: inactive; growth inhibition (GI) (Bacillus subtilis [28]): inactive; growth inhibition (GI) (Escherichia coli [29]): inactive |
| COc1ccc(C2=C(C(=O)c3ccc(O)c(Br)c3)C(=O)O/C2=C\c2ccc(O)c(Br)c2)cc1 |  |  |  |  |  |  |  |  |  |  |  |  |  |  |  |  |  |  |  |  | growth inhibition (GI) (Bacillus cereus [22]): inactive; growth inhibition (GI) (Staphylococcus aureus [23]): inactive; growth inhibition (GI) (Enterococcus faecalis [24]): inactive; growth inhibition (GI) (Salmonella typhi [25]): inactive; growth inhibition (GI) (Escherichia coli [26]): inactive; growth inhibition (GI) [27]: inactive; growth inhibition (GI) (Bacillus subtilis [28]): inactive; growth inhibition (GI) (Escherichia coli [29]): inactive |
| O=C1O/C(=C\c2ccc(O)c(Br)c2)C(c2ccc(O)c(Br)c2)=C1C(=O)c1ccc(O)c(Br)c1 | 3.06 | 1.95 | 3.06 | 1.95 | 3.06 | 1.95 | 3.06 | 1.95 | 3.06 | 1.95 | 125 | 125 | > 196 | > 125 | Toxic | Non-toxic | 5 | 5 | 5 | 5 | Activity [15]: Non-toxic; Activity [16]: Non-toxic; Activity [17]: 98%; selectivity ratio [18]: 5; selectivity ratio [19]: 5; selectivity ratio [20]: 5; selectivity ratio [21]: 5 |
| O=C1O/C(=C\c2ccc(O)c(Br)c2)C(c2ccc(O)c(Br)c2)=C1C(=O)c1ccco1 | 3.66 | 1.95 | 3.66 | 1.95 | 3.66 | 1.95 | 3.66 | 1.95 | 3.66 | 1.95 | 125 | 125 | 29.4 | 15.6 | Toxic | Non-toxic | 5 | 5 | 5 | 5 | Activity [15]: Non-toxic; Activity [16]: Non-toxic; Activity [17]: 95%; selectivity ratio [18]: 5; selectivity ratio [19]: 5; selectivity ratio [20]: 5; selectivity ratio [21]: 5 |
